Results as given in ChEMBL document CHEMBL4400543, “Identification and Characterization of AES-135, a Hydroxamic Acid-Based HDAC Inhibitor That Prolongs Survival in an Orthotopic Mouse Model of Pancreatic Cancer” (J Med Chem, 2019).
Calls of active or inactive are those of the source.

Tests used:
[1] = Stability of the compound in DMSO at 10 mM after 16 hrs in presence of 100 fold excess reduced L-glutathione by 19F NMR analysis; format: physicochemical; conditions: 10000 µM
[2] = test system: MV4-11; experiment: Cytotoxicity against human MV4-11 cells at 50 uM after 72 hrs by CellTiter-Blue assay; format: functional, cell-based
Procedure, shortened: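 Cells in 10% FBS medium, 10 000 cells/well, treated 24 h after plating. Twofold dilution series from a 50.0 μM top dose to 0.097656 μM, in triplicate, 0.5% DMSO vehicle. 72 h at 37 °C, 5% CO2. CellTiter-Blue for 1–4 h, fluorescence 560/590 nm. IC50 by nonlinear regression.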

[3] = Drug uptake in NSG mouse serum at 20 mg/kg, ip administered as single dose and measured at 8 hrs by HPLC-MS/MS analysis; format: ADME, organism-based; conditions: read-out: Drug uptake
Procedure, shortened: (§1)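 NSG mice given a single 20 mg/kg IP dose in Cremophor EL/EtOH (1:1, 4% final volume)/sterile saline. Tail-vein blood at 0.5, 1, 2, 4, 8 and 24 h, n = 2. Drug quantified in serum/plasma. Half-life and clearance calculated assuming 100% bioavailability.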

[4] = Drug uptake in NSG mouse serum at 20 mg/kg, ip administered as single dose and measured at 2 hrs by HPLC-MS/MS analysis; format: ADME, organism-based; conditions: read-out: Drug uptake; procedure, shortened: as §1
[5] = Bioavailability in NSG mouse at 20 mg/kg, ip administered as single dose by HPLC-MS/MS analysis; format: ADME, organism-based; conditions: in vivo
[6] = target: Histone deacetylase 3 (Homo sapiens, UniProt O15379); experiment: Inhibition of recombinant human HDAC3 expressed in SF9 baculoviral system using FAM-labeled acetylated peptide as substrate by EMSA
Sequence of Histone deacetylase 3 (O15379 whole entry): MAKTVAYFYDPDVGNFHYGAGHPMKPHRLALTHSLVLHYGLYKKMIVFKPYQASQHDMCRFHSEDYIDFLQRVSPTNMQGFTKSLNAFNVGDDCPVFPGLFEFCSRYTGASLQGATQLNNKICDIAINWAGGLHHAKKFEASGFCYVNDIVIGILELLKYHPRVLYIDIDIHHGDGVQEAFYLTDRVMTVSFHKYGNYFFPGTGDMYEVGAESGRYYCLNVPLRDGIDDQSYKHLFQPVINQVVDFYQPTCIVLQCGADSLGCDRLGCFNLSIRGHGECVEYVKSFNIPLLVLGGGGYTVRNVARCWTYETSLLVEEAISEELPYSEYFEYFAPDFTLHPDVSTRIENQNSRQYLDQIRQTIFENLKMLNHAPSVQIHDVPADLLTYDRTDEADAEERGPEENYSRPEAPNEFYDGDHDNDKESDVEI
Procedure, shortened: (§2)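 Full-length recombinant human enzyme from an Sf9 baculovirus system, in 100 mM HEPES pH 7.5 with 25 mM KCl, 0.1% BSA, 0.01% Triton X-100 and 1% DMSO. Final enzyme was 0.5 nM for HDAC3, 60 nM for HDAC6 and 5.0 nM for HDAC8. FAM-acetylated peptide was 1 μM. The read-out was product/(substrate+product) by microfluidic mobility shift, with inhibition set against DMSO and no-enzyme controls (quadruplicate). Compounds were tested at 12 threefold-spaced concentrations, and IC50 came from a four-parameter sigmoid fit.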

[7] = species on record: Homo sapiens; experiment: Cytotoxicity against human D425 cells at 39 nM after 72 hrs by Presto Blue assay; format: functional, cell-based
Procedure, shortened: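 D425 and D458 medulloblastoma cells in DMEM high glucose with 20% FBS, seeded at 1000 cells/well in medium with 1% FBS. Twofold dilutions from 20 μM down to 39 nM. Exposed 3 days at 37 °C. Presto Blue added about 4 h before fluorescence read (540–570 nm). IC50 from % viability versus log concentration.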

[8] = Half life in NSG mouse at 20 mg/kg, ip administered as single dose by HPLC-MS/MS analysis; format: ADME, organism-based; conditions: in vivo; procedure, shortened: as §1
[9] = target: T1, Protein deacetylase HDAC6 (Homo sapiens, UniProt Q9UBN7); experiment: Inhibition of recombinant human HDAC6 expressed in SF9 baculoviral system using FAM-labeled acetylated peptide as substrate by EMSA; procedure, shortened: as §2
T1 sequence (Q9UBN7 whole entry): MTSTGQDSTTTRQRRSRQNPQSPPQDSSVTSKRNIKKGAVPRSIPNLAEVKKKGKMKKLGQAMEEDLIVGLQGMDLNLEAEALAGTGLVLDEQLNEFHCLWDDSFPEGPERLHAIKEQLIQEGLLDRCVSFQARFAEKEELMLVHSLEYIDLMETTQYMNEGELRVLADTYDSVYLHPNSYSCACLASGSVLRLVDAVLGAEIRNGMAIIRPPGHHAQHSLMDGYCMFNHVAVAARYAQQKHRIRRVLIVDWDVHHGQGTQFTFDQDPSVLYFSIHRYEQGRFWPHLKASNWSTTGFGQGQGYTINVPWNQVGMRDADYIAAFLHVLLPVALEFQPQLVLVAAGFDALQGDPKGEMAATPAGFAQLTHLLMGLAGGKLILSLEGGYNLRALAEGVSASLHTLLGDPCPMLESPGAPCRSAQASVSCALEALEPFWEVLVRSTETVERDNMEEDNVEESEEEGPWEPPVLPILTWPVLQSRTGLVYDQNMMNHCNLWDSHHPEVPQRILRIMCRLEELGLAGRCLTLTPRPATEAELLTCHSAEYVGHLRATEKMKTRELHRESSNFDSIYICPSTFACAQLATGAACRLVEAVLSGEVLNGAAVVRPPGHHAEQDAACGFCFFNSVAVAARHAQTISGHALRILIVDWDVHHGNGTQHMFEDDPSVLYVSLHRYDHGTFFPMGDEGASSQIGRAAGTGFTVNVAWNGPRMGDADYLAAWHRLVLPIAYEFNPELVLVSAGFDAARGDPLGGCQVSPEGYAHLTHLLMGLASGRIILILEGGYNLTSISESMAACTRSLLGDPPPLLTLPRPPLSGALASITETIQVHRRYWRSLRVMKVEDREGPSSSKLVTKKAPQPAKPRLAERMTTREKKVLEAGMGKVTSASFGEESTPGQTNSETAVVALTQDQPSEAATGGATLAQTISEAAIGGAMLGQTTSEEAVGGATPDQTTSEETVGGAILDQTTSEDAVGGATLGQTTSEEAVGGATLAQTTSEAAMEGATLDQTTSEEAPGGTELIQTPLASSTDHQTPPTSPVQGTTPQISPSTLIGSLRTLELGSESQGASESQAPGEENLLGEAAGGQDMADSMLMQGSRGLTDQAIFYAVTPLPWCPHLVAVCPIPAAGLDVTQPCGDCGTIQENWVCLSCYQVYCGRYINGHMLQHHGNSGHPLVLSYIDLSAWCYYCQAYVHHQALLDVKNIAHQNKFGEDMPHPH

[10] = target: Signal transducer and activator of transcription 3 (Homo sapiens) (UniProt P40763); experiment: Inhibition of STAT3 phosphorylation at S727 residue in human BTSC 147EF cells at 2 uM after 3 to 24 hrs by Western blot method; format: cell-based
Sequence of Signal transducer and activator of transcription 3 (Homo sapiens) (P40763 whole entry): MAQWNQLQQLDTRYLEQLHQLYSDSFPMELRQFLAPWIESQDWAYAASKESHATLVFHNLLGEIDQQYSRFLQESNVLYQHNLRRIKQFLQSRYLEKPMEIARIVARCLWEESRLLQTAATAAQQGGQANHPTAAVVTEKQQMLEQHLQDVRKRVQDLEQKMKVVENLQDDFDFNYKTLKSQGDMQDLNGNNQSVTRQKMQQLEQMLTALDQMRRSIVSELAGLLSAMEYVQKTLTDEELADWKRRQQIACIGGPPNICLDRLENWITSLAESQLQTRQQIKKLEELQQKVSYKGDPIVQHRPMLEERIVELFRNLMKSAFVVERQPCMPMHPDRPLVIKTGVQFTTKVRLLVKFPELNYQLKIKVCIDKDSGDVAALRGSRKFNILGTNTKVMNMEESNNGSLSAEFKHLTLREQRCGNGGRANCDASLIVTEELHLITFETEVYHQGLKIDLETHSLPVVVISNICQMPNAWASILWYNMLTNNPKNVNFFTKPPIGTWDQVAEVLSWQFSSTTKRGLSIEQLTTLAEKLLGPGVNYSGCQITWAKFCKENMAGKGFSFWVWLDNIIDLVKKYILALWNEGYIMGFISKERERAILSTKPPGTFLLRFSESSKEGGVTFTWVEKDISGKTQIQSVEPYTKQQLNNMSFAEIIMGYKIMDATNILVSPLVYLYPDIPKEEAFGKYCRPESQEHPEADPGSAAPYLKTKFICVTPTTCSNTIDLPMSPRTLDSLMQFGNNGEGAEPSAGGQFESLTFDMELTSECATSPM
Procedure, shortened: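 BTSCs dissociated to single cells and treated with drug or DMSO. Lysed in RIPA buffer with protease inhibitors. 20 μg lysate run on SDS-PAGE and transferred to nitrocellulose. Blocked in 5% milk, primary antibody overnight at 4 °C, then HRP secondary for 1 h.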

[11] = test system: Panc1005; experiment: Cytotoxicity against human Panc 10.05 cells assessed as reduction in tumor spheroid intensity after 72 hrs by Alamar Blue assay; format: functional, cell-based; conditions: Panc1005, 72 h
Procedure, shortened: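 3D spheroids of patient-derived PDAC cells (tomato red) alone or with CAF19 cells, plus CAF cultures. Imaging read-outs: area is the μ2 of objects above a tomato red intensity threshold; intensity is summed red or green pixel fluorescence after background removal. n = 3–5.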

[12] = Drug uptake in NSG mouse serum at 20 mg/kg, ip administered as single dose and measured at 4 hrs by HPLC-MS/MS analysis; format: ADME, organism-based; conditions: read-out: Drug uptake; procedure, shortened: as §1
[13] = Toxicity in NSG mouse assessed as body weight loss at 60 mg/kg, ip administered daily for 4 to 5 days; format: organism-based; conditions: in vivo
Procedure, shortened: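 NSG mice were dosed IP daily across a range of doses for 4–5 days (n = 6). Animals were weighed before and after dosing, and toxicity was scored as percentage body-weight loss.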

CC(C)(C)c1ccc(CN(C(=O)CN(Cc2c(F)c(F)c(F)c(F)c2F)S(=O)(=O)c2ccc(F)cc2)c2ccc(C(=O)NO)cc2)cc1
Stability [1]: Stable
Activity [2]: Active
concentration at 8 h [3]: 6390 ng/mL
concentration at 2 h [4]: 5390 ng/mL
bioavailability [5]: 100%
IC50 [6]: 0.654 µM
Activity [7]: Active
half-life [8]: 5 h
IC50 [9]: 0.19 µM
inhibition [10]: inactive
IC50 [11]: 0.6 µM
concentration at 4 h [12]: 3660 ng/mL
Activity [13]: Non-Toxic
